≈ marks a conversion by molar mass, not a printed value.
Columns and labels:
[1] = biological target: Histamine H1 receptor (Homo sapiens, UniProt P35367); assay: Binding affinity to human histamine H1 receptor
[2] = species: Homo sapiens; assay: Selectivity ratio of Ki for human histamine H1 receptor to Ki for human SST5 receptor
[3] = biological target: Somatostatin receptor type 2 (Homo sapiens, UniProt P30874); assay: Displacement of SST14 from human recombinant SST2 receptor
Procedure, shortened: (§1)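 Membranes prepared by sonication from cells expressing the SST receptor subtype, incubated with radiolabeled 11-Tyr SST-14 tracer and test compound at varying concentrations; non-labeled SST-14 defined non-specific binding. Incubation stopped by glass-fiber filtration, bound radioactivity counted; IC50 for half-maximal binding inhibition estimated and Ki derived.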

[4] = biological target: Somatostatin receptor type 3 (Homo sapiens, UniProt P32745); assay: Displacement of SST14 from human recombinant SST3 receptor; procedure, shortened: as §1
[5] = biological target: Somatostatin receptor type 4 (Homo sapiens, UniProt P31391); assay: Displacement of SST14 from human recombinant SST4 receptor; procedure, shortened: as §1
[6] = biological target: 5-hydroxytryptamine receptor 2B (Homo sapiens, UniProt P41595); assay: Binding affinity to human 5HT2B receptor
[7] = Solubility in phosphate buffer at pH 6.5 by lyophilization solubility assay; format: physicochemical
Procedure, shortened: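 Lyophilized DMSO stock solutions redissolved in 50 mM phosphate buffer, pH 6.5; solubility read spectrophotometrically.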

[8] = sPermeability by PAMPA; format: ADME; conditions: read-out: permeability
Procedure, shortened: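 Parallel artificial membrane permeation; Pe categorized as low (<0.1), medium (0.1–1.0) or high (>1.0).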

[9] = Octanol-TAPSO partition coefficient, log D at pH 7.4 by spectrophotometry; format: physicochemical; conditions: octanol/TAPSO buffer
Procedure, shortened: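 Spectrophotometric log D in 1-octanol/50 mM TAPSO buffer, pH 7.4, containing 5% (v/v) DMSO.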

[10] = Dissociation constant, pKa by spectrophotometry; format: physicochemical
[11] = biological target: T1, Somatostatin receptor type 5 (Homo sapiens, UniProt P35346); assay: Displacement of SST14 from human recombinant SST5 receptor expressed in CHO cells by radioligand binding assay; format: cell-based; procedure, shortened: as §1
[12] = Clearance in Wistar rat administered as single dose; format: ADME, organism-based; conditions: in vivo
[13] = Volume of distribution at steady state in Wistar rat administered as single dose; format: ADME, organism-based; conditions: in vivo, read-out: Vdss
[14] = Terminal half-life in Wistar rat administered as single dose; format: ADME, organism-based; conditions: in vivo, read-out: beta t1/2 (converted)
[15] = Oral bioavailability in Wistar rat administered as single dose; format: ADME, organism-based; conditions: in vivo
[16] = biological target: Somatostatin receptor type 1 (Homo sapiens, UniProt P30872); assay: Displacement of SST14 from human recombinant SST1 receptor; procedure, shortened: as §1
[17] = biological target: Voltage-gated inwardly rectifying potassium channel KCNH2 (Homo sapiens, UniProt Q12809); assay: (§2) Inhibition of human ERG expressed in CHO cells by patch clamp technique; format: cell-based
[18] = biological target: T1, Somatostatin receptor type 5; assay: Antagonist activity at human SST5 receptor expressed in CHO cells assessed as inhibition of forskolin-induced cAMP release by TR-FRET assay; format: functional, cell-based
Procedure, shortened: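 Transfected cells incubated with forskolin, 0.15 nM SST-14 and test compound at varying concentrations; cellular cAMP measured by FRET-based assay. IC50 taken as concentration half-maximally reversing the SST-14 effect, read from concentration-versus-cAMP curves.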

[19] = biological target: hERG (KCNH2) (Homo sapiens, UniProt Q12809); assay: as §2; format: cell-based; conditions: human, CHO cells expressing human ERG

T1 sequence (P35346 whole entry): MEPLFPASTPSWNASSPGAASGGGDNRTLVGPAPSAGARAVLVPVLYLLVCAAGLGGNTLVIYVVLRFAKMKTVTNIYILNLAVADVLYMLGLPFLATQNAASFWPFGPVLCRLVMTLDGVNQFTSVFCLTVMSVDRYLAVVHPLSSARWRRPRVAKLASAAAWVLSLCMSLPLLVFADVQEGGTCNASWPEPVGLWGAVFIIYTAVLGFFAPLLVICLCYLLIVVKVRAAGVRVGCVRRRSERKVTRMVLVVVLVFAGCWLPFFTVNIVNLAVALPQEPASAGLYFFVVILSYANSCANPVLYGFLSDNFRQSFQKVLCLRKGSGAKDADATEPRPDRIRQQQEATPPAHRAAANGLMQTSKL
Sequence of 5-hydroxytryptamine receptor 2B (P41595 whole entry): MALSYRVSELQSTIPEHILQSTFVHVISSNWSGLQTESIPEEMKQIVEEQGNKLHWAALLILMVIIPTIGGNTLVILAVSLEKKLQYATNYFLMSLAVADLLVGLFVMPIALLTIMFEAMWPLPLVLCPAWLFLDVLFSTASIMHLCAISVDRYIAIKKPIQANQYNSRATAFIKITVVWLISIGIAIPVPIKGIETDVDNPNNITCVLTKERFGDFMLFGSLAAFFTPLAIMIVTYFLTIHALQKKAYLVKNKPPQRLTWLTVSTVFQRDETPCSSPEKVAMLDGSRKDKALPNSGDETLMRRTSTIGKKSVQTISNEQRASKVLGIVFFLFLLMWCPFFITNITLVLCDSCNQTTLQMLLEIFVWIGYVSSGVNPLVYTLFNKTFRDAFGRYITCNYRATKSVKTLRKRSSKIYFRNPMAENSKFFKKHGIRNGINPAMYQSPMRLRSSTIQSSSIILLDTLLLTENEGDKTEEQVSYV
Sequence of Somatostatin receptor type 1 (P30872 whole entry): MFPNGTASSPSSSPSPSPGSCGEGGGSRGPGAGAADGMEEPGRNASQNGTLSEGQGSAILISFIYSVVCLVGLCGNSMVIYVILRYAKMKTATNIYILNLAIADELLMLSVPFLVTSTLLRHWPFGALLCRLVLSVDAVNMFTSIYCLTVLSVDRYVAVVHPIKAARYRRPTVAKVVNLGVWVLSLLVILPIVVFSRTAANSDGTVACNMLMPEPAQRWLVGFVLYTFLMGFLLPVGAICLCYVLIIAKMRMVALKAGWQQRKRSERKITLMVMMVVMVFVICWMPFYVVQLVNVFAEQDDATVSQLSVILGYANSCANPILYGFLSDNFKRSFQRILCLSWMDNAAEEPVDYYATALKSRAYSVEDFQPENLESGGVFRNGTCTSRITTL
Sequence of Somatostatin receptor type 4 (P31391 whole entry): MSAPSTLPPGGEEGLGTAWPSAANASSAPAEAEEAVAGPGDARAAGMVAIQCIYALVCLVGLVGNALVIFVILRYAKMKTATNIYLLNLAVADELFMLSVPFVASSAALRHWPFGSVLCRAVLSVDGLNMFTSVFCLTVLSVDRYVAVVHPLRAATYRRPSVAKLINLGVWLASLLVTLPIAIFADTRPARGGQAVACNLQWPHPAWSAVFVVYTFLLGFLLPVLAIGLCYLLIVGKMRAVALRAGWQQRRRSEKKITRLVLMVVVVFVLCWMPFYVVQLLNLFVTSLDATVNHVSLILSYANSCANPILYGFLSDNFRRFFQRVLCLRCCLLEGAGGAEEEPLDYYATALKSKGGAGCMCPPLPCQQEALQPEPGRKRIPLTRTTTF
Sequence of Histamine H1 receptor (P35367 whole entry): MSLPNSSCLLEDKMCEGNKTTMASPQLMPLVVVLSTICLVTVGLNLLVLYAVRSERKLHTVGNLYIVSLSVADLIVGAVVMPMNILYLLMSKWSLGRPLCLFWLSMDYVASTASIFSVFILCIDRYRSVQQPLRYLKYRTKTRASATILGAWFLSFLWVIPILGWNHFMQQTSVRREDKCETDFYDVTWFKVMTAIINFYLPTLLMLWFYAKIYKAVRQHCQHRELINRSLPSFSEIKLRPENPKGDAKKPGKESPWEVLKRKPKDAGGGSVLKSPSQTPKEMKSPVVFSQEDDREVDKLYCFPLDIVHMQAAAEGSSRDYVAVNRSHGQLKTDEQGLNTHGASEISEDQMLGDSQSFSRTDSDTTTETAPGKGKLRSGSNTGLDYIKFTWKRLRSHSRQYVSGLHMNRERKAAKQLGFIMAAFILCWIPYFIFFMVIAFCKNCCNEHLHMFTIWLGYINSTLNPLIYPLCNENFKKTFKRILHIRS
Sequence of Somatostatin receptor type 3 (P32745 whole entry): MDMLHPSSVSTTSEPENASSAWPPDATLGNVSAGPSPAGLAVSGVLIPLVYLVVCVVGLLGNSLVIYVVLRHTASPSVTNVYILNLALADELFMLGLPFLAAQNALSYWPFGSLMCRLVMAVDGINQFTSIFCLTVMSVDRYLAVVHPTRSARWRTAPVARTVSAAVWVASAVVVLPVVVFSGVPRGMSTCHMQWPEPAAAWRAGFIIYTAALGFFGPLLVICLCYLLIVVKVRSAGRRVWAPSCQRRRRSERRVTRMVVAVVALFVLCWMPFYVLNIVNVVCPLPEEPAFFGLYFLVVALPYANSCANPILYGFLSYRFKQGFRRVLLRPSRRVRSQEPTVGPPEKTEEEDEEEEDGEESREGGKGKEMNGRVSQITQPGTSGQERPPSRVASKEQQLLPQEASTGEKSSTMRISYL
Sequence of Somatostatin receptor type 2 (P30874 whole entry): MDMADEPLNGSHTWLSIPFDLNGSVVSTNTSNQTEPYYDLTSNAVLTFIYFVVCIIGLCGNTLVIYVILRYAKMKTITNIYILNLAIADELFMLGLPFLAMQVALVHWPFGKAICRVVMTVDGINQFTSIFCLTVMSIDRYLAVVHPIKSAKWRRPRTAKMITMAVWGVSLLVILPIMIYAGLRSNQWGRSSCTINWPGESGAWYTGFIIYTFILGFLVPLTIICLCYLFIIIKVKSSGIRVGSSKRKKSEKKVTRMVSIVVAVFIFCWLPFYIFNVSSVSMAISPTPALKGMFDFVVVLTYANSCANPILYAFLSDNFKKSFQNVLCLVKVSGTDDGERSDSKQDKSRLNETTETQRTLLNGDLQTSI
Sequence of Voltage-gated inwardly rectifying potassium channel KCNH2 (Q12809 whole entry): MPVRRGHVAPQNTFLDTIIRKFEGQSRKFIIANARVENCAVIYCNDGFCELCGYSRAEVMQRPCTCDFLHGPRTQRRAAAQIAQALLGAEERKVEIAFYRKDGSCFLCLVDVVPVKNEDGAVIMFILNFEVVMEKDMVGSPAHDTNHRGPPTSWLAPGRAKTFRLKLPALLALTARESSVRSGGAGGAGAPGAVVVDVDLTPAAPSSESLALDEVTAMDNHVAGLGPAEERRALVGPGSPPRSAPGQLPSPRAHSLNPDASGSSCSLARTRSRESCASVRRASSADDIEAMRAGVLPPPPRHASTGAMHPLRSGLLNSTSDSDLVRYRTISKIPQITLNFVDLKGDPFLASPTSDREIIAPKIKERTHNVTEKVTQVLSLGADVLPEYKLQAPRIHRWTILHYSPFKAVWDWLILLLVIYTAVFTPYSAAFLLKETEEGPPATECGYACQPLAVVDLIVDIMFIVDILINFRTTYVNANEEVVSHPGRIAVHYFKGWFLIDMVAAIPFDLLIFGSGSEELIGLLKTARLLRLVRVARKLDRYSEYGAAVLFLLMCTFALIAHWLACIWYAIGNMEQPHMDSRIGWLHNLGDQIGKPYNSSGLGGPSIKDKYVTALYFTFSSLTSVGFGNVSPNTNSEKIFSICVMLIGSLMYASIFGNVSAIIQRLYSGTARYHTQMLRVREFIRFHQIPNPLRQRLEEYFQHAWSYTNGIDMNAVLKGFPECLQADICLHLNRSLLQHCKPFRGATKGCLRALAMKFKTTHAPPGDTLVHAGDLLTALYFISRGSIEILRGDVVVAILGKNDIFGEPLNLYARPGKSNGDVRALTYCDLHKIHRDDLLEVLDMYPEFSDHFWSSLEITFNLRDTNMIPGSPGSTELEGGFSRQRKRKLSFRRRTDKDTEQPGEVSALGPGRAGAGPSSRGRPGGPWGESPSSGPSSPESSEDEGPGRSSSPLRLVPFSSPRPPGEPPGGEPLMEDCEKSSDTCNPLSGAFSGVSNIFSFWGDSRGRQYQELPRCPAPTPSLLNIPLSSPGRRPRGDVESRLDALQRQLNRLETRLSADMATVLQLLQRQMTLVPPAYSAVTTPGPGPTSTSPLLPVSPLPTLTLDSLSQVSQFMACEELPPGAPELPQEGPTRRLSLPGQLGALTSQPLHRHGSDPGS

For `CCOc1cc(CN2CCC(Nc3nc4ccccc4o3)CC2)ccc1Cl`, the Ki [1] was 0.266 µM, the Ratio Ki [2] was 2.4 and the Ki [3] was > 10 µM. For the same molecule, the Ki [4] was > 10 µM, the Ki [5] was > 10 µM and the Ki [6] was 0.074 µM. For the same molecule, the solubility [7] was 44 µg/mL (≈ 114 µM), the Papp [8] was 0.49 ×10⁻⁶ cm/s and the logD [9] was 3.44. For the same molecule, the pKa [10] was 7.63.

Work on `CCOc1cc(CN2CCC(Nc3nc4ccccc4o3)CC2)cc(OC2CCOCC2)c1` yielded a Ki [11] of 0.199 µM, a Ki [1] of 3.6 µM and a Ratio Ki [2] of 18. The Ki [3] was > 10 µM, the Ki [4] was > 10 µM and the Ki [5] was > 10 µM. The Ki [6] was 0.094 µM, the solubility [7] was 212 µg/mL (≈ 469 µM) and the Papp [8] was 2.05 ×10⁻⁶ cm/s. For the same molecule, the logD [9] was 3.02 and the pKa [10] was 7.76.

For `CCOc1cc(CN2CCC(Nc3nc4cc(NS(=O)(=O)c5cn(C)cn5)ccc4o3)CC2)ccc1OC`, the Ki [11] was 0.175 µM, the Ki [3] was > 10 µM and the Ki [4] was > 10 µM. For the same molecule, the Ki [5] was > 10 µM, the solubility [7] was > 720 µg/mL and the Papp [8] was 0.49 ×10⁻⁶ cm/s. It also gave a logD [9] of 1.48, a pKa [10] of 7.91 and a clearance [12] of 41 mL/min/kg. It also gave a Vd [13] of 2.2 L/kg, a half-life [14] of 1.5 h and a bioavailability [15] of 2%.

In the case of `CCOc1cc(CN2CCC(Nc3nc4ccc(C(=O)O)cc4o3)CC2)ccc1Cl`, the Ki [11] is reported as 0.023 µM, the Ki [16] is reported as > 10 µM and the Ki [3] is reported as > 10 µM. For the same molecule, the Ki [4] was > 10 µM, the Ki [5] was > 10 µM and the IC50 [17] was > 10 µM. The solubility [7] was 7 µg/mL (≈ 16.3 µM), the Papp [8] was 3.6 ×10⁻⁶ cm/s and the logD [9] was 1.39. The IC50 [18] was 0.098 µM, the clearance [12] was 27 mL/min/kg and the Vd [13] was 4.3 L/kg. It also gave a half-life [14] of 3.1 h and a bioavailability [15] of 57%.

With `CCOc1cc(CN2CCC(Nc3nc4cc(C(N)=O)ccc4o3)CC2)cc(OCC)c1F` the Ki [11] was 0.008 µM, the Ki [3] was > 10 µM and the Ki [4] was > 10 µM. For the same molecule, the Ki [5] was > 10 µM, the IC50 [17] was 0.43 µM and the solubility [7] was 148 µg/mL (≈ 324 µM). It also gave a Papp [8] of 1.61 ×10⁻⁶ cm/s, a logD [9] of 2.96 and a pKa [10] of 7.72. The clearance [12] was 28 mL/min/kg, the Vd [13] was 3.3 L/kg and the half-life [14] was 2.5 h. The bioavailability [15] was 38%.

For `CCOc1cc(CN2CCC(Nc3nc4cc(NS(=O)(=O)c5ccccc5)ccc4o3)CC2)ccc1OC`, the Ki [11] was 0.205 µM, the Ki [1] was 0.199 µM and the Ratio Ki [2] was 1. For the same molecule, the Ki [3] was > 10 µM, the Ki [4] was > 10 µM and the Ki [5] was > 10 µM. The solubility [7] was 145 µg/mL (≈ 270 µM), the Papp [8] was 2.2 ×10⁻⁶ cm/s and the logD [9] was 1.93. It also gave a pKa [10] of 7.72.

In the case of `CCOc1cc(CN2CCC(Nc3nc4cc(NC(=O)C5CCC5)ccc4o3)CC2)ccc1OC`, the Ki [11] is reported as 0.182 µM, the Ki [1] is reported as 0.923 µM and the Ratio Ki [2] is reported as 5.1. The Ki [16] was 4.95 µM, the Ki [3] was > 10 µM and the Ki [4] was > 10 µM. The Ki [5] was > 10 µM, the Ki [6] was > 10 µM and the solubility [7] was > 638 µg/mL. It also gave a Papp [8] of 1.1 ×10⁻⁶ cm/s and a logD [9] of 2.64.

Molecule `CCOc1cc(CN2CCC(Nc3nc4cc(S(N)(=O)=O)ccc4o3)CC2)cc(OCC)c1N` has a Ki [1] of 2.6 µM, a Ratio Ki [2] of 200 and a Ki [16] of 1.75 µM. For the same molecule, the solubility [7] was 335 µg/mL (≈ 684 µM), the logD [9] was 1.62 and the pKa [10] was 8.28.

With `CCOc1cc(CN2CCC(Nc3nc4ccc(Cl)cc4o3)CC2)ccc1Cl` the Ki [11] was 0.239 µM, the Ki [3] was > 10 µM and the Ki [4] was > 10 µM. For the same molecule, the Ki [5] was > 10 µM, the solubility [7] was 44 µg/mL (≈ 105 µM) and the Papp [8] was 4.81 ×10⁻⁶ cm/s. It also gave a clearance [12] of 37 mL/min/kg, a Vd [13] of 4.6 L/kg and a half-life [14] of 2.6 h. The bioavailability [15] was 33%.

With `CCOc1cc(CN2CCC(Nc3nc4ccc(C(=O)O)cc4o3)CC2)cc(OCC)c1F` the Ki [11] was 0.018 µM, the Ki [16] was > 10 µM and the Ki [3] was > 10 µM. The Ki [4] was > 10 µM, the Ki [5] was > 10 µM and the solubility [7] was 6 µg/mL (≈ 13.1 µM). For the same molecule, the Papp [8] was 2.89 ×10⁻⁶ cm/s, the logD [9] was 1.33 and the IC50 [18] was 0.072 µM. For the same molecule, the clearance [12] was 20 mL/min/kg, the Vd [13] was 1.5 L/kg and the half-life [14] was 2.4 h. The bioavailability [15] was 39%.

In the case of `CCOc1cc(CN2CCC(Nc3nc4cc(S(=O)(=O)CC)ccc4o3)CC2)ccc1OC`, the Ki [11] is reported as 0.196 µM, the Ki [3] is reported as > 10 µM and the Ki [4] is reported as > 10 µM. For the same molecule, the Ki [5] was > 10 µM, the solubility [7] was > 530 µg/mL and the Papp [8] was 1.63 ×10⁻⁶ cm/s. It also gave a logD [9] of 2.13, a pKa [10] of 8.1 and a clearance [12] of 126 mL/min/kg. It also gave a Vd [13] of 3.8 L/kg, a half-life [14] of 0.4 h and a bioavailability [15] of 6%.

For `CCOc1cc(CN2CCC(Nc3nc4cc(C(=O)O)ccc4o3)CC2)cc(OCC)c1Cl`, the Ki [11] was 0.003 µM, the Ratio Ki [2] was > 200 and the Ki [16] was 4.5 µM. The Ki [3] was > 10 µM, the Ki [4] was > 10 µM and the Ki [5] was > 10 µM. The IC50 [17] was > 10 µM, the solubility [7] was 14 µg/mL (≈ 29.5 µM) and the Papp [8] was 2.09 ×10⁻⁶ cm/s. The logD [9] was 1.82, the clearance [12] was 18 mL/min/kg and the Vd [13] was 1.8 L/kg. The half-life [14] was 4.9 h and the bioavailability [15] was 12%.

Molecule `CCOc1cc(CN2CCC(Nc3nc4cc(S(N)(=O)=O)ccc4o3)CC2)ccc1OC` has a Ki [11] of 0.529 µM, a Ki [1] of 0.52 µM and a Ratio Ki [2] of 1. For the same molecule, the Ki [3] was > 10 µM, the Ki [4] was > 10 µM and the Ki [5] was > 10 µM. For the same molecule, the IC50 [19] was 3.5 µM, the solubility [7] was > 614 µg/mL and the Papp [8] was 1.64 ×10⁻⁶ cm/s. For the same molecule, the logD [9] was 1.51, the pKa [10] was 8.05 and the clearance [12] was 103 mL/min/kg. For the same molecule, the Vd [13] was 8.2 L/kg, the half-life [14] was 1.7 h and the bioavailability [15] was 4%.

In the case of `CCOc1cc(CN2CCC(Nc3nc4cc(Cl)c(S(N)(=O)=O)cc4o3)CC2)ccc1F`, the Ki [11] is reported as 0.252 µM, the Ki [1] is reported as 1.37 µM and the Ratio Ki [2] is reported as 5.5. For the same molecule, the Ki [3] was > 10 µM, the Ki [4] was > 10 µM and the Ki [5] was > 10 µM. The Ki [6] was > 10 µM, the solubility [7] was 32 µg/mL (≈ 66.3 µM) and the Papp [8] was 2.45 ×10⁻⁶ cm/s. It also gave a logD [9] of 2.78 and a pKa [10] of 7.61.

With `CCOc1cc(CN2CCC(Nc3nc4ccccc4o3)CC2)ccc1OC` the Ratio Ki [2] was 5.2, the Ki [3] was > 10 µM and the Ki [4] was > 10 µM. The Ki [5] was > 10 µM, the Ki [6] was 0.041 µM and the IC50 [19] was < 0.1 µM. For the same molecule, the pKa [10] was 8.3, the clearance [12] was 84 mL/min/kg and the Vd [13] was 4.1 L/kg. The half-life [14] was 0.7 h and the bioavailability [15] was 6%.

— ChEMBL document CHEMBL1154321, “Benzoxazole piperidines as selective and potent somatostatin receptor subtype 5 antagonists” (Bioorg Med Chem Lett, 2009)
